In the library only some 0.88% were active in any assay of this set; here they are far more common.
PKA-R2B activ: activates the human PKA-R2B holoenzyme complex | PKA-R2B holoenzyme dissociation, Cy5-IP20 fluorescence polarization; R2B truncated from residue 108, S112A mutant; 0% DMSO only, 100% 113 µM cGMP | actives 0.079% (n = 340,000) | activation, % at 11.4 µM | AID 504700;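 active = activation above a cutoff set at the mean over all compounds plus 3 SD, cut at about 18% in these data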;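 note: higher means more holoenzyme dissociation and a rise in polarization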
Target sequence (P31323 whole entry, looked up, other chains not shown, the tested form may be a part): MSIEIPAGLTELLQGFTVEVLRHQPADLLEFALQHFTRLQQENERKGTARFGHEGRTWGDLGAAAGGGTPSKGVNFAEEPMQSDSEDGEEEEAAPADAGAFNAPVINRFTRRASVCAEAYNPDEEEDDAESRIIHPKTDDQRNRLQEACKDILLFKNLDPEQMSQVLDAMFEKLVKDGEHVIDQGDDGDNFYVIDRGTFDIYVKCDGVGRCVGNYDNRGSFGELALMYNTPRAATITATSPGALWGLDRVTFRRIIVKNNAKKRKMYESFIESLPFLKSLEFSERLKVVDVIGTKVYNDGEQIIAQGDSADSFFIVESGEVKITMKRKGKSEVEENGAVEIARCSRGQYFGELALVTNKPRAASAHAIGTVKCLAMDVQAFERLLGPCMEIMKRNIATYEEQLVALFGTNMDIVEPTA
APJ agonist: APJ receptor agonism | activation, % at 20 µM | actives 0.11% (n = 330,000) | CHO-K1 APJ PathHunter beta-arrestin, luminescence; 0% DMSO wells, 100% apelin;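 active = activation more than six SD over the plate average, tested at 20 µM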
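Incubation: overnight seeding, 90 min compound at 25 °C, 1 h detection; test system: PathHunter CHO-K1 APJ (AGTRL-1) beta-arrestin reporter cells; amount: 1000 cells/well; doses: one dose, 20 µM compound, 1% DMSO; measured by: beta-gal luminescence; measure: agonist-driven arrestin binding to APJ; benchmarks: negative DMSO alone, positive Apelin-13 at 10 nM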
APJ antagonist: antagonists of human APJ apelin receptor; inhibition, % at 20 µM; actives 0.32% (n = 330,000); CHO-K1 APJ beta-arrestin complementation, luminescence; P35414;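 active = inhibition above about 40% at 20 µM, limit read from the data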;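 note: cells challenged with 10 nM apelin-13 agonist together with compound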
CXCR6 block: inhibitors of human CXCR6 receptor. AID 602244. CHO-K1 PathHunter CXCR6 beta-arrestin, luminescence. inhibition, % at 20 µM. actives 0.36% (n = 360,000). O00574; in the data active = inhibition above about 34%, passing the limit was not always enough;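 note: antagonist mode with CXCL16 agonist at 10 nM final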
CCR6 antagonist: CCR6 (human) receptor antagonism; inhibition, % at 20 µM; P51684; AID 493098; CHO-K1 CCR6 PathHunter beta-arrestin, luminescence, CCL20-stimulated; actives 0.49% (n = 340,000);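 active = compounds whose inhibition of the agonist-driven luminescence signal at 20 µM reaches about 50%, limit read from the data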;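 note: cells stimulated with CCL20 at 14 nM final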
PKA-R1A activ: activators of PKA-R1A complex; P00514+P68181; PKA-R1A dissociation, Cy5-IP20 fluorescence polarization; scaled: DMSO 0%, 113 µM cGMP 100%; activation, % at 11.4 µM; actives 0.083% (n = 340,000); AID 504707;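 active = percent activation above the mean of all tested compounds plus 3 SD, cut at about 19% in these data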;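 note: higher means more PKAc released from R1A so a rise in polarization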
APJ ag conf: APJ receptor agonism confirmation; shares compounds with APJ agonist; activation, % at 20 µM; CHO-K1 APJ PathHunter beta-arrestin, luminescence; actives 10% (n = 310); AID 2764;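 active = activation above 40%, taking the highest of four retests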
Hits are given with their value; - = inactive; . = no result shown.

SMILES	PKA-R2B activ	APJ agonist	APJ antagonist	CXCR6 block	CCR6 antagonist	PKA-R1A activ	others
Cc1ncc(CO)c2c1Oc1nc(-c3ccccc3)nc(SCC(=O)N(C)c3ccccc3)c1C2	.	28	-	.	.	.	APJ ag conf=-
Cc1ncc(C(O)c2ccc(N(C)C)cc2)n1Cc1ccccc1 (stereo not given)	-	.	.	-	.	-
O=C(c1ccco1)N(Cc1cccc(Cl)c1)C1CCS(=O)(=O)C1 (stereo not given)	-	-	-	-	-	-
COc1ccc2[nH]c3c(c2c1)CCN1C(=O)N([C@@H](C)C(=O)NC2CCN(Cc4ccccc4)CC2)C(=O)[C@]31C	-	18	-	-	-	-	APJ ag conf=-
CCn1c(SCC(=O)NCC2CCCO2)nc2c([nH]c3ccccc32)c1=O (stereo not given)	-	-	-	-	-	-
Cc1nn(Cc2ccccc2)c(C)c1NC(=O)CSc1nc2sc3c(c2c(=O)n1C)CCC3	.	29	-	.	-	.	APJ ag conf=40
Cc1ccc(C(=O)ONc2ccc(N=NC(=O)c3ccccc3O)cc2)cc1	-	-	-	-	56	-
Cc1ccc(C)c(NC(=O)/C(C#N)=C/c2ccc(Sc3nncn3C)c([N+](=O)[O-])c2)c1	.	44	-	.	.	.	APJ ag conf=-
O=C(Nc1ccc(Cl)cc1)Nc1nnc(Cc2ccc([N+](=O)[O-])cc2)s1	-	-	-	-	-	-
Cc1ccc2c(c1)c(=O)c1c3n2CCN(C(=O)CCl)C3CC1 (stereo not given)	-	37	-	-	-	-	APJ ag conf=-
CCn1cnc2cc(NCc3ccc(OC)cc3)ccc21	-	-	-	-	-	-
Cc1ccccc1CNC(=O)c1csc([C@@H]2C[C@H](O)[C@@H](CO)O2)n1	.	.	.	-	.	.
Cc1cc(C)c2c(=O)n(CC(=O)N3CCC(N4CCCCC4)CC3)sc2n1	-	-	-	-	-	-
CCOc1cc([N+](=O)[O-])cc2c1C(=O)Nc1ccccc1O2	-	14	-	-	-	-	APJ ag conf=-
N#C/C(=C/C1=C(N2CCOCC2)C(=C/c2ccccc2)/CC1)C(=O)Nc1ccccc1F	-	.	.	-	-	-
COC(=O)c1ccc(-c2cc(CC3(C(=O)OC)CCN(C(=O)OC(C)(C)C)CC3)on2)cc1	-	36	-	-	-	-	APJ ag conf=-
CCCCc1cc(O)c(CCCC)c(O)c1	-	13	-	-	-	-	APJ ag conf=-
Cc1ccc(Nc2nc(NCc3ccco3)c3ccccc3n2)cc1	-	14	-	-	-	-	APJ ag conf=-
CCN1C(c2ccccc2)=C(c2ccccc2)S/C1=C\C=C1/SC(=S)N(C)C1=O	-	115	-	-	-	-	APJ ag conf=292
C/C(COc1ccccc1)=N\NC(=O)c1nnn(-c2nonc2N)c1CSc1ccccc1	-	19	-	-	-	-	APJ ag conf=-
COCOc1ccc(-c2ncc(OC)nc2NC(=O)c2cc(C)oc2C)cc1	.	.	.	-	.	.
O=[N+]([O-])c1cc(-c2nc3nc4ccccc4nc3n2CCc2ccccc2)cc([N+](=O)[O-])c1	-	17	-	-	-	-	APJ ag conf=-
COc1cc2c(cc1O)C(Cc1ccc(O)cc1)[N+](C)([O-])CC2 (stereo not given)	-	-	-	-	-	-
O=S1(=O)C=C(Sc2nc3cc(Cl)ccc3o2)c2ccccc21	-	-	-	56	74	-
CC(=O)Nc1ccc(NC(=O)COC(=O)c2ccc([N+](=O)[O-])o2)cc1	-	12	-	-	-	-	APJ ag conf=-
SMILES	PKA-R2B activ	APJ agonist	APJ antagonist	CXCR6 block	CCR6 antagonist	PKA-R1A activ	others
Cc1cc(NCc2ccccn2)n2ncc(-c3ccc(Cl)cc3)c2n1	.	-	-	-	-	.
Cc1onc(-c2c(Cl)cccc2Cl)c1C(=O)c1c[nH]c(C(=O)NCCCN2CCOCC2)c1	-	-	-	-	-	-
COC(=O)C(=Cc1ccccc1[N+](=O)[O-])C(=O)OC	-	-	-	-	-	-
Brc1ccc2nc(C3CCCCC3)c(Cc3ccsc3)n2c1	.	.	.	-	.	.
CS(=O)c1nc(-c2ccc(Br)cc2)cc(-c2ccccc2)c1C#N (stereo not given)	-	36	-	-	-	-	APJ ag conf=-
O=C(NCCN1CCC(n2c(=O)[nH]c3ccccc32)CC1)c1ccc(Cl)c(Cl)c1	.	.	.	-	.	.
CC(C)[C@H](N)C(=O)N[C@H]1CCC2C3CC=C4C[C@@H](O)CC[C@]4(C)C3CC[C@@]21C (stereo not given in full)	-	.	.	-	.	-
